{"source": "PubChem BioAssay AID488974", "about": "(NMMLSC, 2010)", "tested_on": "Igrove/Jurkat-DNR chemoreversal, trypan blue viability, 7 d", "assay": "chemoreversal in ABCG2 cells, dose response, ABC transporter inhibitor project, paired ABCB1 counter-screen, SAR hit validation (AID 488974)", "conditions": "for CC50: measured here: toxicity in resistant cells alone", "in_short": "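System: drug-resistant human Igrove (ABCG2 arm) and Jurkat/DNR (ABCB1 counterscreen) cells / Quantity: 100,000 cells/mL / Also added: fixed selective agents mitoxantrone (Igrove) and daunorubicin (Jurkat/DNR) / Doses: test compound dose series spanning 0.1–100 µM / Incubation: compound exposure over 7 days / Signal: trypan blue exclusion with cell counting by light microscopy / Measure: chemo-reversal 50% viability concentration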", "note": "The source made the active and inactive calls.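 How the source made its calls: active means ratio of toxic midpoint dose to chemo-reversal midpoint dose above 10, among compounds with toxic midpoint under 15 µM; inactive means the rest.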", "data": [{"compound": "O=C(c1ccco1)N1CCN(c2cc(-c3ccccc3)nc3cc(-c4cccc(Cl)c4)nn23)CC1", "values": [{"measurement": "EC50", "result": "0.14 µM (inactive)"}, {"measurement": "CC50", "result": 6, "unit": "µM"}]}, {"compound": "Cc1ccc(-c2cc3nc(-c4ccccc4)cc(N4CCN(C(=O)c5ccoc5)CC4)n3n2)cc1", "values": [{"measurement": "EC50", "result": 0.45, "unit": "µM"}, {"measurement": "CC50", "result": 86, "unit": "µM"}]}, {"compound": "COc1ccc(-c2cc3nc(-c4ccccc4)cc(N4CCN(C(=O)c5ccoc5)CC4)n3n2)cc1", "values": [{"measurement": "EC50", "result": 0.38, "unit": "µM"}, {"measurement": "CC50", "result": "> 100", "unit": "µM"}]}, {"compound": "COc1cccc(-c2cc(N3CCN(C(=O)c4ccoc4)CC3)n3nc(-c4cccc(OC)c4)cc3n2)c1", "values": [{"measurement": "EC50", "result": 0.68, "unit": "µM"}, {"measurement": "CC50", "result": "> 100", "unit": "µM"}]}, {"compound": "Cc1nc2cc(-c3ccc4c(c3)OCO4)nn2c(N2CCN(C(=O)c3ccoc3)CC2)c1C", "values": [{"measurement": "EC50", "result": 1.63, "unit": "µM"}, {"measurement": "CC50", "result": "> 100", "unit": "µM"}]}, {"compound": "O=C(Cc1ccccc1)N1CCN(c2cc(-c3ccccc3)nc3cc(-c4cccc(Cl)c4)nn23)CC1", "values": [{"measurement": "EC50", "result": 0.6, "unit": "µM"}, {"measurement": "CC50", "result": "> 100", "unit": "µM"}]}, {"compound": "COc1ccccc1-c1cc2nc(-c3ccccc3)cc(N3CCN(C(=O)c4ccoc4)CC3)n2n1", "values": [{"measurement": "EC50", "result": "0.49 µM (inactive)"}, {"measurement": "CC50", "result": 6.5, "unit": "µM"}]}, {"compound": "O=C(c1ccoc1)N1CCN(c2cc(-c3ccco3)nc3cc(-c4ccccc4)nn23)CC1", "values": [{"measurement": "EC50", "result": 0.31, "unit": "µM"}, {"measurement": "CC50", "result": 18.3, "unit": "µM"}]}, {"compound": "Cc1nc2ncnn2c(N2CCN(C(=O)c3ccco3)CC2)c1Cc1ccccc1", "values": [{"measurement": "EC50", "result": "10.1 µM (inactive)"}, {"measurement": "CC50", "result": "> 100", "unit": "µM"}]}, {"compound": "Cc1cc(N2CCN(C(=O)c3ccco3)CC2)n2nc(-c3ccccc3)nc2n1", "values": [{"measurement": "EC50", "result": "2.94 µM (inactive)"}, {"measurement": "CC50", "result": 16.2, "unit": "µM"}]}, {"compound": "O=C(c1ccco1)N1CCN(c2cc(Cc3ccccc3)nc3cc(-c4cccc(Cl)c4)nn23)CC1", "values": [{"measurement": "EC50", "result": "1.38 µM (inactive)"}, {"measurement": "CC50", "result": 10.5, "unit": "µM"}]}, {"compound": "Cc1cc(N2CCN(C(=O)c3ccco3)CC2)n2nc(-c3ccc(F)cc3)cc2n1", "values": [{"measurement": "EC50", "result": 0.14, "unit": "µM"}, {"measurement": "CC50", "result": 40.4, "unit": "µM"}]}, {"compound": "Cc1nc2cc(-c3cccc(Cl)c3)nn2c(N2CCN(C(=O)c3ccoc3)CC2)c1C", "values": [{"measurement": "EC50", "result": 0.6, "unit": "µM"}, {"measurement": "CC50", "result": "> 100", "unit": "µM"}]}, {"compound": "Cc1nc2cc(-c3cccc(Cl)c3)nn2c(N2CCN(C(=O)c3ccsc3)CC2)c1C", "values": [{"measurement": "EC50", "result": "0.49 µM (inactive)"}, {"measurement": "CC50", "result": 14.9, "unit": "µM"}]}, {"compound": "Cc1nc2cc(-c3cccc(Cl)c3)nn2c(N2CCN(C(=O)c3ccco3)CC2)c1C", "values": [{"measurement": "EC50", "result": 0.17, "unit": "µM"}, {"measurement": "CC50", "result": 47.4, "unit": "µM"}]}, {"compound": "COc1ccc(-c2cc3nc(C)c(C)c(N4CCN(C(=O)c5ccco5)CC4)n3n2)cc1", "values": [{"measurement": "EC50", "result": "1.44 µM (inactive)"}, {"measurement": "CC50", "result": 10.5, "unit": "µM"}]}, {"compound": "COc1cccc(-c2cc3nc(-c4ccco4)cc(N4CCN(C(=O)c5ccoc5)CC4)n3n2)c1", "values": [{"measurement": "EC50", "result": 1, "unit": "µM"}, {"measurement": "CC50", "result": "> 100", "unit": "µM"}]}, {"compound": "O=C(c1ccncc1)N1CCN(c2cc(-c3ccccc3)nc3cc(-c4cccc(Cl)c4)nn23)CC1", "values": [{"measurement": "EC50", "result": 0.15, "unit": "µM"}, {"measurement": "CC50", "result": 28.3, "unit": "µM"}]}, {"compound": "O=C(c1ccoc1)N1CCN(c2cc(-c3ccccc3)nc3cc(-c4ccncc4)nn23)CC1", "values": [{"measurement": "EC50", "result": 1.5, "unit": "µM"}, {"measurement": "CC50", "result": 22.3, "unit": "µM"}]}, {"compound": "O=C(c1ccco1)N1CCN(c2c3c(nc4cc(-c5cccc(F)c5)nn24)CCCC3)CC1", "values": [{"measurement": "EC50", "result": "0.39 µM (inactive)"}, {"measurement": "CC50", "result": 5.77, "unit": "µM"}]}, {"compound": "Cc1cc(N2CCN(C(=O)c3ccco3)CC2)n2nc(C)c(-c3ccccc3)c2n1", "values": [{"measurement": "EC50", "result": 2.18, "unit": "µM"}, {"measurement": "CC50", "result": 22.3, "unit": "µM"}]}, {"compound": "COc1cccc(C(=O)N2CCN(c3cc(-c4ccccc4)nc4cc(-c5cccc(Cl)c5)nn34)CC2)c1", "values": [{"measurement": "EC50", "result": 0.21, "unit": "µM"}, {"measurement": "CC50", "result": "> 101", "unit": "µM"}]}, {"compound": "Cc1nc2cc(-c3ccc(F)cc3)nn2c(N2CCN(C(=O)c3ccco3)CC2)c1C", "values": [{"measurement": "EC50", "result": "0.12 µM (inactive)"}, {"measurement": "CC50", "result": 5.33, "unit": "µM"}]}, {"compound": "O=C(c1ccoc1)N1CCN(c2cc(-c3cccnc3)nc3cc(-c4cccc(Cl)c4)nn23)CC1", "values": [{"measurement": "EC50", "result": "0.02 µM (inactive)"}, {"measurement": "CC50", "result": 5.77, "unit": "µM"}]}, {"compound": "COc1cc(OC)cc(-c2cc3nc(C)c(C)c(N4CCN(C(=O)c5ccoc5)CC4)n3n2)c1", "values": [{"measurement": "EC50", "result": 0.95, "unit": "µM"}, {"measurement": "CC50", "result": "> 100", "unit": "µM"}]}, {"compound": "O=C(c1ccoc1)N1CCN(c2cc(-c3ccco3)nc3cc(-c4cccc(Cl)c4)nn23)CC1", "values": [{"measurement": "EC50", "result": "1.38 µM (inactive)"}, {"measurement": "CC50", "result": 10.8, "unit": "µM"}]}, {"compound": "O=C(c1cccnc1)N1CCN(c2cc(-c3ccccc3)nc3cc(-c4cccc(Cl)c4)nn23)CC1", "values": [{"measurement": "EC50", "result": "0.13 µM (inactive)"}, {"measurement": "CC50", "result": 10.3, "unit": "µM"}]}, {"compound": "COc1ccc(-c2[nH]nc3nc(N4CCN(C(=O)c5ccoc5)CC4)cc(C(F)(F)F)c23)cc1", "values": [{"measurement": "EC50", "result": "0.46 µM (inactive)"}, {"measurement": "CC50", "result": 1.31, "unit": "µM"}]}, {"compound": "COc1cccc(-c2cc3nc(C)c(C)c(N4CCN(Cc5ccco5)CC4)n3n2)c1", "values": [{"measurement": "EC50", "result": 0.09, "unit": "µM"}, {"measurement": "CC50", "result": "> 100", "unit": "µM"}]}, {"compound": "COc1ccc(-c2cc3nc(-c4ccccc4)cc(N4CCN(C(=O)c5ccsc5)CC4)n3n2)cc1", "values": [{"measurement": "EC50", "result": 0.17, "unit": "µM"}, {"measurement": "CC50", "result": 30.6, "unit": "µM"}]}, {"compound": "COc1ccc(-c2cc3nc(C)c(C)c(N4CCN(C(C)=O)CC4)n3n2)cc1", "values": [{"measurement": "EC50", "result": 3.28, "unit": "µM"}, {"measurement": "CC50", "result": 81.7, "unit": "µM"}]}, {"compound": "COc1ccc(-c2cc3nc(-c4ccccc4)cc(N4CCN(C(=O)c5ccccc5)CC4)n3n2)cc1", "values": [{"measurement": "EC50", "result": 0.2, "unit": "µM"}, {"measurement": "CC50", "result": 82.6, "unit": "µM"}]}, {"compound": "O=C(c1ccco1)N1CCN(c2cc(-c3ccccc3)nc3cc(-c4cccc(F)c4)nn23)CC1", "values": [{"measurement": "EC50", "result": "0.76 µM (inactive)"}, {"measurement": "CC50", "result": 8.25, "unit": "µM"}]}, {"compound": "COc1cccc(-c2cc3nc(C)c(C)c(N4CCN(C(=O)c5ccoc5)CC4)n3n2)c1", "values": [{"measurement": "EC50", "result": 0.76, "unit": "µM"}, {"measurement": "CC50", "result": "> 100", "unit": "µM"}]}, {"compound": "O=C(C1CCCO1)N1CCN(c2c3c(nc4cc(-c5cccc(F)c5)nn24)CCCC3)CC1", "note": "(centres undefined)", "values": [{"measurement": "EC50", "result": 0.2, "unit": "µM"}, {"measurement": "CC50", "result": 17.5, "unit": "µM"}]}, {"compound": "CC(=O)N1CCN(c2c(C)c(C)nc3cc(-c4cccc(F)c4)nn23)CC1", "values": [{"measurement": "EC50", "result": 0.73, "unit": "µM"}, {"measurement": "CC50", "result": "> 100", "unit": "µM"}]}, {"compound": "O=C(c1ccoc1)N1CCN(c2cc(-c3ccncc3)nc3cc(-c4cccc(Cl)c4)nn23)CC1", "values": [{"measurement": "EC50", "result": 0.89, "unit": "µM"}, {"measurement": "CC50", "result": 57.8, "unit": "µM"}]}]}
